These results are taken from ChEMBL document CHEMBL2390921, “A novel benzazepinone sodium channel blocker with oral efficacy in a rat model of neuropathic pain” (Bioorg Med Chem Lett, 2013).

Data set [1] relates to Rattus norvegicus. As to the kind of experiment: Analgesic activity in rat spinal nerve ligation neuropathic pain model assessed as reversal of allodynia at 3 mg/kg, po measured at 4 hrs relative to control. Type of data set: functional. The method in brief: (§1)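 Rat spinal nerve ligation model. Seven days after surgery, rats received a single oral dose (3, 10 or 30 mg/kg) of test agent or vehicle. Tactile allodynia was scored at 2, 4, 8 and 24 h post-dose with calibrated von Frey filaments using an up-down paradigm. Threshold is the force giving a 50% withdrawal rate. %MPE = (post-compound − post-SNL)/(pre-SNL − post-SNL) × 100, where 100% is full reversal.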

For data set [2], the system named is Rattus norvegicus. The data set can be described thus: Analgesic activity in rat spinal nerve ligation neuropathic pain model assessed as reversal of allodynia at 30 mg/kg, po measured at 2 hrs relative to control. Type of data set: functional. In short, it runs like this: as §1
Data set [3] in a line: Half life in Sprague-Dawley rat at 3 mg/kg, po and 1 mg/kg, iv. Type of data set: ADME, organism-based. Conditions: in vivo. In short, it runs like this: (§2)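 Fasted male Sprague–Dawley rats (n = 3 per route) were dosed with 1.5 mg/mL solutions in PEG300/water or DMSO/PEG300/water, either 1.0 mg/kg iv via femoral-vein cannula or 3.0 mg/kg by oral gavage. Blood was sampled at 5 min (iv only), 15 and 30 min, and 1, 2, 4, 6 and 8 h. Plasma levels were measured by LC–MS/MS after acetonitrile protein precipitation.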

In data set [4] the target is Delta-type opioid receptor (Homo sapiens) (UniProt P41143). The data set can be described thus: Binding affinity to delta opioid receptor (unknown origin) at 25 uM relative to control.
The subject of data set [5] is Rattus norvegicus. As to the kind of experiment: Neurotoxicity in rat assessed as motor impairment at 30 to 100 mg/kg, po after 2 to 4 hrs by rotarod test. Type of data set: toxicity, organism-based. Further details: route oral. To be noted: in vivo. In short, it runs like this: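 Rats were trained on a rotarod for 3 min at 10 rpm, then given a single oral dose of test agent or vehicle and tested at 2 and 4 h post-dose. During testing the rod ran at 10 rpm for 60 s, then accelerated to 60 rpm. Time to fall after the start of acceleration was recorded. Impairment was defined as >20% reduction in latency.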

Data set [6] deals with Rattus norvegicus. As to the kind of experiment: Analgesic activity in rat spinal nerve ligation neuropathic pain model assessed as reversal of allodynia at 30 mg/kg, po measured at 8 hrs relative to control. Type of data set: functional. In short, it runs like this: as §1
Data set [7] can be described thus: Oral bioavailability in Sprague-Dawley rat at 3 mg/kg. Type of data set: ADME, organism-based. To be noted: in vivo. The method in brief:
as §2

Data set [8] has as its target Sodium channel protein type 9 subunit alpha (Homo sapiens, UniProt Q15858). As to the kind of experiment: Binding affinity to resting state of human NaV1.7 channel by whole-cell patch clamp assay. In short, it runs like this: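 Manual whole-cell voltage clamp measuring block of resting and inactivated channel states at room temperature. Data acquired at 50 kHz, filtered at 10 kHz. Bath: 40 mM NaCl, 120 mM NMDG-Cl, 1 mM KCl, 2.7 mM CaCl2, 0.5 mM MgCl2, 10 mM NMDG-HEPES, pH 7.4.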

For data set [9], the system named is Rattus norvegicus. As to the kind of experiment: Analgesic activity in po dosed rat spinal nerve ligation neuropathic pain model assessed as reversal of allodynia measured at 2 to 4 hrs. Type of data set: functional. In short, it runs like this:
as §1

For data set [10], the system named is Rattus norvegicus. As to the kind of experiment: Analgesic activity in rat spinal nerve ligation neuropathic pain model assessed as reversal of allodynia at 3 mg/kg, po measured at 24 hrs relative to control. In kind it is functional. The method in brief: as §1
In data set [11] the test system is Rattus norvegicus. The data set can be described thus: Analgesic activity in rat spinal nerve ligation neuropathic pain model assessed as reversal of allodynia at 10 mg/kg, po measured at 4 hrs relative to control. Type of data set: functional. In short, it runs like this:
as §1

Data set [12] concerns Rattus norvegicus. The data set can be described thus: Analgesic activity in rat spinal nerve ligation neuropathic pain model assessed as reversal of allodynia at 10 mg/kg, po measured at 8 hrs relative to control. In kind it is functional. In short, it runs like this: as §1
Data set [13] addresses Kappa-type opioid receptor (Homo sapiens) (UniProt P41145). As to the kind of experiment: Binding affinity to kappa opioid receptor (unknown origin) at 25 uM relative to control.

Delta-type opioid receptor (Homo sapiens), sequence (P41143 whole entry): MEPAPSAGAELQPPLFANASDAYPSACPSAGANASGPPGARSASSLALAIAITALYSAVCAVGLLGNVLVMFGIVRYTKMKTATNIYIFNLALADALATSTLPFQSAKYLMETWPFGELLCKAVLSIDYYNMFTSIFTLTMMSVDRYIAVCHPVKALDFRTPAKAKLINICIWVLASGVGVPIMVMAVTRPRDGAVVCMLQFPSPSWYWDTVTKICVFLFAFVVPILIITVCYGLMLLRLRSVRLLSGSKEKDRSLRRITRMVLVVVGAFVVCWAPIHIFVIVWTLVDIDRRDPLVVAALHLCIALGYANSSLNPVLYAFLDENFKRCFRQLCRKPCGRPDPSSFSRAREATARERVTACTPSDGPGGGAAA
Kappa-type opioid receptor (Homo sapiens), sequence (P41145 whole entry): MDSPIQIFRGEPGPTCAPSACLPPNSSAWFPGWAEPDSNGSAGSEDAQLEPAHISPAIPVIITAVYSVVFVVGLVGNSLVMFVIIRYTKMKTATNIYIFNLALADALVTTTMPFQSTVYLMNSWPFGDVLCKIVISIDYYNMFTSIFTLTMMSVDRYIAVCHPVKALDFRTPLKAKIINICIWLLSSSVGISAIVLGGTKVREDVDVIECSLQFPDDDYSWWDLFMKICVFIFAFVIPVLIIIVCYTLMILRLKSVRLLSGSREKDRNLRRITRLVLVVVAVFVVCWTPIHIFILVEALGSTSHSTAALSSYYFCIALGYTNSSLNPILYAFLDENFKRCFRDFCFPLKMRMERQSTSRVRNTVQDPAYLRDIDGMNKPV
Sodium channel protein type 9 subunit alpha, sequence (Q15858 whole entry, looked up): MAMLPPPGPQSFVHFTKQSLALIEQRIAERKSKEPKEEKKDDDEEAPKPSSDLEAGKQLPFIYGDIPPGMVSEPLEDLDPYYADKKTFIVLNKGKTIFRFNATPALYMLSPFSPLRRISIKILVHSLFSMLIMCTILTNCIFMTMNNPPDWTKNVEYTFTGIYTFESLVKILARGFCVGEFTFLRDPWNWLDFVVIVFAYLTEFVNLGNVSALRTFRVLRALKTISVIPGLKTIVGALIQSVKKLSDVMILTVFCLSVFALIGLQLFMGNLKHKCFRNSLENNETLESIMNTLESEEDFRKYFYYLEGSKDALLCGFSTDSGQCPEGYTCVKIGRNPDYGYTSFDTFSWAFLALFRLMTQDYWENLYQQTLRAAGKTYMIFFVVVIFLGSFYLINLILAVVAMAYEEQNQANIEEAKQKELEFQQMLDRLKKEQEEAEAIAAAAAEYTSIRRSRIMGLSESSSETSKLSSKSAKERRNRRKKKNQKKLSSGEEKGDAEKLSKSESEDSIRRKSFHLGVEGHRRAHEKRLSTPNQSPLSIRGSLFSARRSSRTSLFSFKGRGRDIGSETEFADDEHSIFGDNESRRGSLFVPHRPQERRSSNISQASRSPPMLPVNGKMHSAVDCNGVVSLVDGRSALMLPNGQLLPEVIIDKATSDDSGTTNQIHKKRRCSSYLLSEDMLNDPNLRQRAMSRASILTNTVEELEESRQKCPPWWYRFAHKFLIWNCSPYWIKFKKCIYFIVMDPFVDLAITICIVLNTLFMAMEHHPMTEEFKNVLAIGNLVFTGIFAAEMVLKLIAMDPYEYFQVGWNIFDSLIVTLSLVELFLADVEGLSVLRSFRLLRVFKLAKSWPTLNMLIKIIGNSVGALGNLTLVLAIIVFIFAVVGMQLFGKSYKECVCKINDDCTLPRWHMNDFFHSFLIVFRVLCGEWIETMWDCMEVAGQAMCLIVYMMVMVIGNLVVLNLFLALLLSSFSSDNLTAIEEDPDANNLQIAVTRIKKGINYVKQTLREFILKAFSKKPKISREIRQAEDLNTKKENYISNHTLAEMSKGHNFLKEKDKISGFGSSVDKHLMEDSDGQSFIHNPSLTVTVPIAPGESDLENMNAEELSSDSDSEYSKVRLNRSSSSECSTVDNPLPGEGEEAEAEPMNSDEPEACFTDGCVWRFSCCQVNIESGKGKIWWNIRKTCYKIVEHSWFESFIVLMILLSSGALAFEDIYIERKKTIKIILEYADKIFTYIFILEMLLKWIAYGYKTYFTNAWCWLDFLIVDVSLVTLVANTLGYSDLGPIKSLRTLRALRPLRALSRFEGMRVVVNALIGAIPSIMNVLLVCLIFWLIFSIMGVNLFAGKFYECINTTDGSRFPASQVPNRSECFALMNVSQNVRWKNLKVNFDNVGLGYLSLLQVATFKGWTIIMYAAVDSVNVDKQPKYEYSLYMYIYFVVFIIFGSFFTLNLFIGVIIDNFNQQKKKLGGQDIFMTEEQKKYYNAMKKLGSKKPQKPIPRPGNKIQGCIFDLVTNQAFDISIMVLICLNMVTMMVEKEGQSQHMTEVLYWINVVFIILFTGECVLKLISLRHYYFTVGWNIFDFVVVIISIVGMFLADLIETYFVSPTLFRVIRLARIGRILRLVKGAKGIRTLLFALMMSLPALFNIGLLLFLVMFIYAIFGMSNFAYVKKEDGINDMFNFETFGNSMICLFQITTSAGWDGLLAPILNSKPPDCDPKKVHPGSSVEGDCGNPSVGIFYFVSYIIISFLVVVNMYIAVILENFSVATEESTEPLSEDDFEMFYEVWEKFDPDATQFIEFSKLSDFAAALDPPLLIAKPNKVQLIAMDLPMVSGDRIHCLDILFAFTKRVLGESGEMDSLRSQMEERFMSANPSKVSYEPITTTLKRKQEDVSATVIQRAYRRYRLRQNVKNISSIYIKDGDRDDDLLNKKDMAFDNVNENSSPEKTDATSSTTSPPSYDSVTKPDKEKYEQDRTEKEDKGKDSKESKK

In the case of `O=C(N[C@H](Cc1ccccc1F)C(=O)N[C@@H]1CCc2c(F)c(F)cc(F)c2N(C2CC2)C1=O)C1CC1C(F)(F)F` (stereo partly drawn), the Activity was 18% in the data set on Rattus norvegicus [1]; 62% with Rattus norvegicus [2]; less than 50% in [4]; “Non-toxic” with Rattus norvegicus [5]; 28% in the data set with Rattus norvegicus [6]; 1% in the data set with Rattus norvegicus [10]. For the same compound, the values for the Activity (with Rattus norvegicus [11]; with Rattus norvegicus [12]; in data set [13]) were 39%, 20% and less than 50%, respectively. In data set [3], this compound gave a half-life of 1.9 h. The compound also yielded a bioavailability in data set [7] of 100%. For the same compound, in data set [8], the K was determined as 24 µM. Moreover, the ED50 in the data set with Rattus norvegicus [9] was 15 mg/kg.
